Holding throughout (format): functional, organism-based
Experiment [1] relates to Candida parapsilosis. Kind of experiment: Growth inhibition of Candida parapsilosis after 24 hrs by broth dilution assay. Particulars: Lodderomyces parapsilosis. An outline of the steps: (§1)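 CLSI-derived checkerboard broth microdilution in RPMI 1640 with 0.165 M MOPS, pH 7.0. Final ranges were AMB 0.03–2.0 µg/ml and CAS 0.03–64 µg/ml, alone or combined. Inoculum 1.0 x 10^3 to 5.0 x 10^3 CFU/ml (2x), 35°C in air. OD490 read at 24 and 48 h; IC50/IC90 taken as 50%/90% turbidity reduction versus control. Quintuplicate.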

Experiment [2] deals with Candida parapsilosis. Nature of the experiment: Antifungal activity against Candida parapsilosis at 0.5 ug/ml after 24 hrs. An outline of the steps: (§2)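 Time-kill with C. parapsilosis strain no. 3. A 0.5 McFarland suspension was diluted 1:10 into MOPS-buffered RPMI 1640 with drug alone or combined, shaken at 35°C. Samples were taken at 0, 2, 6 and 24 h, serially diluted 10-fold and plated on Sabouraud dextrose agar. CFU counted after 48 h at 35°C; detection limit 20 CFU/ml. Triplicate.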

The test system of experiment [3] is Candida parapsilosis. Nature of the experiment: Growth inhibition of Candida parapsilosis after 48 hrs by broth dilution assay. As to conditions: Lodderomyces parapsilosis. The method, boiled down:
as §1

For experiment [4], the system named is Candida parapsilosis. Nature of the experiment: Antifungal activity against Candida parapsilosis at 4 ug/ml after 24 hrs. The method, boiled down: as §2
Experiment [5] concerns Candida parapsilosis. Kind of experiment: Fungistatic effect on Candida parapsilosis at 256 ug/ml after 24 hrs.

Values after ≈ are worked out from the molar mass of the structure shown. Active and inactive are the calls of the source. The rule behind the calls is not given here.

For `C[C@@H]1[C@H](O)[C@@H](C)/C=C/C=C/C=C/C=C/C=C/C=C/C=C/[C@H](O[C@@H]2O[C@H](C)[C@@H](O)[C@H](N)[C@@H]2O)C[C@@H]2O[C@](O)(C[C@@H](O)C[C@@H](O)[C@H](O)CC[C@@H](O)C[C@@H](O)CC(=O)O[C@H]1C)C[C@H](O)[C@H]2C(=O)O` [AMPHOTERICIN B], in the experiment on Candida parapsilosis [1], 0.16 µg/mL (≈ 0.173 µM) corresponded to half-maximal inhibition (IC50) and the IC90 stood at 0.34 µg/mL (≈ 0.368 µM). Also, the result in the experiment on Candida parapsilosis [2] was inactive. In the experiment with Candida parapsilosis [3], the IC50 amounted to 0.18 µg/mL (≈ 0.195 µM) and the IC90 came out at 0.68 µg/mL (≈ 0.736 µM).
In the experiment with Candida parapsilosis [1], `CC[C@H](C)C[C@H](C)CCCCCCCCC(=O)N[C@H]1C[C@@H](O)[C@@H](NCCN)NC(=O)[C@@H]2[C@@H](O)CCN2C(=O)[C@H]([C@H](O)CCN)NC(=O)[C@H]([C@H](O)[C@@H](O)c2ccc(O)cc2)NC(=O)[C@@H]2C[C@@H](O)CN2C(=O)[C@H]([C@@H](C)O)NC1=O` [CASPOFUNGIN] yielded an IC50 of 0.79 µg/mL (≈ 0.723 µM) and an IC90 of 1.36 µg/mL (≈ 1.24 µM). The outcome with Candida parapsilosis [4] was inactive. Besides, the result in the experiment with Candida parapsilosis [5] was Active. In the experiment on Candida parapsilosis [3], this molecule returned an IC50 of 1.17 µg/mL (≈ 1.07 µM) and an IC90 of 2.33 µg/mL (≈ 2.13 µM).

(Values after ChEMBL document CHEMBL1142069, “Caspofungin in combination with amphotericin B against Candida parapsilosis” (Antimicrob Agents Chemother, 2007).)
